# Rows were chosen to be rich in hits. Some 1.6% of all compounds tested hit in one or more screens of this group.
# FLuc inh counter: Photinus pyralis luciferase inhibition counter-screen; P08659; ATPLite firefly luciferase biochemical luminescence, 10 min; inhibition, % at 10 µM; 200,000 compounds, 1.5% hits; AID 1006;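 active = inhibition above about 50% when tested at 10 µM, limit read from the data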
# Target sequence (P08659 whole entry, looked up): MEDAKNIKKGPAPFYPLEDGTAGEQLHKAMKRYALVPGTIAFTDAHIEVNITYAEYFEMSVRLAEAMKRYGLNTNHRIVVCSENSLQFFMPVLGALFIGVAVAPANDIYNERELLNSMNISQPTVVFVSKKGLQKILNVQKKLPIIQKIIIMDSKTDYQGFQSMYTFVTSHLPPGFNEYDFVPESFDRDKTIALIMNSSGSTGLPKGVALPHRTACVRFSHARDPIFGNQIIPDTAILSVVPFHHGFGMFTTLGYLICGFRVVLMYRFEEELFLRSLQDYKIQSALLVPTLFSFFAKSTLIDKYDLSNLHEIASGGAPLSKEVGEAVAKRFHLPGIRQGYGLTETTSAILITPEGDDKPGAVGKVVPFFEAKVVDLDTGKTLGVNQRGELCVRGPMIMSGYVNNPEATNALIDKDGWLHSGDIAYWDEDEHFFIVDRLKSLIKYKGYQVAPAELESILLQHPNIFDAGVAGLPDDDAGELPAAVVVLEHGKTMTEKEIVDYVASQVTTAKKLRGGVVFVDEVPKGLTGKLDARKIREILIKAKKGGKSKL
# Platelet DG rel: platelet dense granule release activity | human platelet-rich plasma, SFLLRN dense granule ATP release, luminescence | inhibition, %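 (compounds screened at 7.5 µM in platelet-rich plasma)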 | 300,000 compounds, 0.22% hits | AID 1663;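 active = mean replicate score, as percent of positive control, at or above 50; inconclusive = mean below 50 but at least one replicate at or above 50; inactive = mean and every replicate below 50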
# PPC-1+TRAIL kill: kills PPC-1 cancer cells in the presence of TRAIL. PPC-1 cells + TRAIL, ATPLite viability luminescence. cell killing (% activity), % at 4 µM or 5 µM. 220,000 compounds, 0.41% hits. AID 1443;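 active = cell killing above 50% in the first pass at 4 µM, then a duplicate retest at 5 µM averaging 50% or more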;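 also: plate controls were cells with TRAIL plus DMSO for no effect and medium-only wells lacking cells for full effect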
# C8 TRAIL sens: sensitizes caspase-8 expressing cells to TRAIL; AID 624354; inhibition (viability loss, TRAIL sensitization), % at 10 µM; 360,000 compounds, 1% hits; NB7+C8 cells + TRAIL, ATPlite viability luminescence;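 active = compounds causing at least 50% loss of cell viability in the single-dose screen, relative to plate controls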
# FLuc act counter: affects firefly luciferase, flagging false hits in luciferase stimulation screens; P08659; ATPlite luciferase biochemical, luminescence, 10 min; 0 = ATP-free wells, 1 = DMSO control; activation factor at 10 µM; 200,000 tested, under 10 active; AID 1027;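 active = luciferase activation factor, scaled between plate controls, of at least 2 with compound at 10 µM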
#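 assay system = Luciferase/luciferin detection reagent, cell-free biochemical luciferase assay | also added = ATP substrate | times = 10 min post-reagent at room temperature | measured by = luminescence from luciferase reaction | measure = luciferase activation, seen as luminescence increase over controls | benchmarks = low control with PBS replacing ATP, high control enzyme plus ATP without compound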
# An asterisk follows results filed as active; u = inconclusive; x = not tested or not shown.
SMILES,FLuc inh counter,Platelet DG rel,PPC-1+TRAIL kill,C8 TRAIL sens,FLuc act counter
O=C(COC(=O)c1ccccn1)c1ccc(Br)cc1,63*,-1,-4,-8,0.4
CC(C)c1ccc(-n2c(-c3ccccc3)c[n+]3c2CCc2ccccc2-3)cc1,-4,2,48,53*,1
CNC[C@@H]1OCc2ccccc2-c2c(n(C)c3ccccc23)C(=O)N([C@H](C)CO)C[C@H]1C,x,x,x,-18,x
Cc1oc2c(c1C(=O)c1ccccc1)C(=O)C(=O)c1ccccc1-2,-5,-11,17,97*,1.1
COc1ccc(C(=O)N2CCCC(c3nc(-c4ccc(OC)c(OC)c4)no3)C2)c(OC)c1 (stereo not drawn),-8,50*,-4,16,1.1
O=C(Nc1nc(-c2ccccn2)cs1)c1ccc2c(c1)OCCO2,79*,5,49,51*,0.2
CCOc1cc(/C=C/c2cc(C(=O)O)c3ccccc3n2)ccc1OC,86*,14,28,58*,0.1
COc1ccc(-n2ncc3c(N4CCCCC4)ncnc32)cc1,94*,12,x,89*,0.1
C=CCn1c(C)cc(C2=NNC(=Nc3ccc(C)cc3)SC2)c1C,2,10,-5,21,1
COc1ccc(OC(=O)c2cc3ccccc3o2)cc1,57*,3,28,8,0.4
CC(=O)c1c(C)[nH]c(C(=O)Nc2ccc(Cl)cc2)c1C,x,-25,x,-6,x
CCNC(=O)[C@H]1O[C@@H](n2cnc3c(N)nc(NCCc4ccc(CCC(=O)O)cc4)nc32)[C@H](O)[C@@H]1O,x,109*,-14,2,x
CCCCc1c(Cc2ccccc2)ncn1CCc1ccccc1OC,x,x,x,26,x
O=C(Nc1ccccn1)c1ccc2c(c1)OCCO2,74*,35,x,56*,0.3
Cc1ccc(/C=N/NC(=O)c2ccccn2)s1,75*,-1,46,41,0.3
O=C(Nc1ccc2c(c1)OCCO2)c1ccc(Br)cc1,x,3,x,52*,x
CCOc1ccc(NC(=O)c2ccccn2)cc1,96*,31,87*,91*,0
O=C(CC(Nc1ccccc1Cl)C(=O)OCC(=O)c1cccs1)c1ccccc1 (stereo not drawn),-4,-7,22,14,1
COc1ccc(-n2c(C)cc(/C=C3\C(=O)NN(c4ccccc4)C3=O)c2C)cc1,55*,-7,28,12,0.4
O=C(Nc1ccc2nc(-c3cccnc3)[nH]c2c1)C1CCCCC1,64*,-1,35,31,0.4
NC(CCc1ccccc1)c1csc(Nc2cnccn2)n1 (stereo not drawn),x,x,x,6,x
CC1=C2C3OC(=O)C(C)C3CCC2(C)C=C(Br)C1=O (stereo not drawn),x,x,x,17,x
CC(OC(=O)c1ccccc1C(=O)N(C)c1ccccc1)C(=O)Nc1ccc(C(N)=O)cc1 (stereo not drawn),x,-2,x,0,x
O=[N+]([O-])c1cccc(-c2cn3ccccc3n2)c1,28,-5,10,16,0.7
Nc1nc(-c2ccc(Oc3ccccc3)cc2)cs1,x,5,x,10,x
SMILES,FLuc inh counter,Platelet DG rel,PPC-1+TRAIL kill,C8 TRAIL sens,FLuc act counter
CCc1nc2ccc(C(=O)Nc3cccc(NS(C)(=O)=O)c3)cn2c1N(CC)Cc1cccc(Br)c1,x,x,x,19,x
O=C(Nc1nccs1)c1ccc(-c2ccc(Cl)cc2Cl)o1,69*,14,42,-1,0.3
Cc1cc(N/N=C/c2ccc(O)cc2O)nc(-c2ccccc2O)n1,64*,-8,34,77*,0.4
Cc1ccc(Cc2c(-c3ccco3)nc3c4ccccc4ccn23)cc1,x,x,x,20,x
O=C(Nc1cccc(C(=O)Nc2cccc(Br)c2)c1)c1ccccc1,x,-10,x,8,x
COCCNC(=O)C1(C)CCCN(C(=O)c2ccccc2C(F)(F)F)C1 (stereo not drawn),x,x,x,-12,x
Cc1ccc(-c2nc3cc(Cl)ccc3o2)cc1,86*,-2,-12,31,0.1
CCOC(=O)c1cc(NC(=O)Nc2ccccc2Cl)c(C)nc1C,-6,2,7,-7,1.1
Cc1ccc2nc(-c3ccc(NC(=O)CCS(=O)(=O)c4ccccc4)cc3)sc2c1,11,3,45,88*,0.9
COc1ccc2nc(NC(=O)c3ccccc3O)sc2c1,x,3,x,78*,x
NC[C@H](Cc1ccccc1)NCCCCC1CCCCC1,x,x,x,5,x
Cc1ccc(/C(N)=N/OC(=O)c2cc(-c3ccccc3)nc3ccccc23)cc1,2,6,-17,81*,1
O=C(Nc1ncccn1)c1ccc([N+](=O)[O-])cc1,0,-4,1,-3,1
CN(Cc1cnn(-c2ccc(F)cc2)c1)C(=O)[C@H]1O[C@@H](n2cnc3c(N)ncnc32)[C@H](O)[C@@H]1O,x,x,x,12,x
CC(C)CCCCCCCCCCCCC(=O)NCC(=O)NC1C(O)C(O)C(Nc2ncnc3nc[nH]c23)OC1C(O)CO (stereo not drawn),x,x,x,65*,x
CCc1cc2c(=O)c(-c3ccc4c(c3)OCCO4)coc2cc1OC(=O)c1ccco1,30,12,36,71*,0.7
O=C(COC(=O)c1n[nH]c2ccccc12)NC(=O)NC12CC3CC(CC(C3)C1)C2,-1,-3,14,57*,1
Cc1cc(OCC(=O)c2ccc(Br)cc2)ccc1N1C(=O)CCC1=O,0,4,31,23,1
C/C=C/c1ccc(OCCCNC2CCCC2)c(OC)c1,0,2,34,54*,1
Cc1cc(C)cc(NS(=O)(=O)c2ccc3[nH]cc(C(=O)NCc4ccco4)c(=O)c3c2)c1,-4,0,19,84*,1
CC1(C(=O)Nc2cccc(C#N)c2)CCN1C(=O)Cc1ccc(-c2ccccc2)cc1 (stereo not drawn),x,x,x,21,x
NC1=NC[C@@H](Cc2ccc(O)cc2)N1CCc1cc(C(F)(F)F)cc(C(F)(F)F)c1,x,2,19,-8,x
COc1ccc(CN2C(=O)CSCC2(C)C(=O)Nc2ccc3c(c2)OCCO3)cc1 (stereo not drawn),x,x,x,2,x
O=C(Nc1ccc(NC(=O)c2ccco2)nc1)c1cccc(F)c1,x,-1,x,27,x
O=S(=O)(c1ccccc1)N1CCN(CC2CC3C=CC2C3)CC1 (stereo not drawn),-7,5,13,-2,1.1
SMILES,FLuc inh counter,Platelet DG rel,PPC-1+TRAIL kill,C8 TRAIL sens,FLuc act counter
Cn1cnc([N+](=O)[O-])c1Sc1ncnc2nc[nH]c12,x,-1,17,67*,x
CC(=Nc1cccc(O)c1)c1sc2ccccc2c1O,53*,2,35,10,0.5
COCCNC(=O)C[C@@H]1C[C@H]2c3cc(NC(=O)Nc4ccc(F)cc4)ccc3O[C@H]2[C@H](CO)O1,x,x,x,2,x
Cc1cc(N/N=C/c2ccccc2Cl)nc(NCc2ccccc2)n1,60*,9,46,57*,0.4
O=C(Nc1nc2ccccc2[nH]1)c1ccc([N+](=O)[O-])cc1,51*,16,48,51*,0.5
CC(C)CC(=O)Nc1ccc(-c2cn3cccnc3n2)cc1,x,5,x,29,x
COc1cccc(C(=O)Nc2ccc3[nH]ncc3c2)c1,x,9,x,44,x
CCOc1ccc(-n2c(C)cc(C(=O)CCl)c2C)cc1,-4,-4,-19,53*,1
C[C@@H]1COc2cc(N3CCN(Cc4ccccc4F)CC3)ccc2S(=O)(=O)N1,x,x,x,6,x

# Source: PubChem BioAssay (several laboratories)
